Source: ChEMBL document CHEMBL1125228, “A 3-D model for 5-HT1A-receptor agonists based on stereoselective methyl-substituted and conformationally restricted analogues of 8-hydroxy-2-(dipropylamino)tetralin” (J Med Chem, 1991)
Values joined by “and” are separate entries in the source; they are usually repeats but may differ in a detail not shown here. Identical values can stand only once.

Tests used:
[1] = system: Rattus norvegicus; test: In vivo accumulation of DOPA in limbic of rat brain at a dose of 0.1 umol/kg.; assay type: functional
Procedure, shortened: (§1)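 Rats, reserpine-pretreated (5 mg/kg, i.e. 9 μmol/kg sc, 6 h before) or nonpretreated, given test hydrochloride sc in the neck (injection volume 5 mL/kg). Decarboxylase inhibitor NSD 1015 (100 mg/kg ip or 60 mg/kg sc) given 30 min later; decapitation after another 30 min. Brain dissected on ice into striatum, limbic system, hemispheres, brain stem. Homogenized in 0.1 M perchloric acid with α-methyl-DOPA internal standard; DOPA measured by ion-pair reversed-phase HPLC with electrochemical detection.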

[2] = system: Rattus norvegicus; test: In vivo accumulation of DOPA in hemisphere of rat brain at a dose of 0.1 umol/kg.; assay type: functional; procedure, shortened: as §1
[3] = system: Rattus norvegicus; test: In vivo accumulation of DOPA in limbic of rat brain at a dose of 0.32 umol/kg.; assay type: functional; procedure, shortened: as §1
[4] = system: Rattus norvegicus; test: In vivo accumulation of 5-HTP in hemisphere of rat brain at a dose of 0.1 umol/kg.; assay type: functional
Procedure, shortened: (§2)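 Hydrochlorides given sc in the neck (5 mL/kg) to rats, either untreated or reserpine-pretreated (5 mg/kg sc, 6 h before). Decarboxylase inhibitor NSD 1015 (100 mg/kg ip or 60 mg/kg sc) given 30 min later; rats decapitated after another 30 min. Striatum, limbic system, hemispheres and brain stem dissected on ice and homogenized in 0.1 M perchloric acid with α-methyl-DOPA internal standard. DOPA, DA, 5-HTP and 5-HT measured by ion-pair reversed-phase HPLC with electrochemical detection.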

[5] = system: Rattus norvegicus; test: In vivo accumulation of 5-HT in striatum of rat brain at a dose of 0.32 umol/kg.; assay type: functional; procedure, shortened: as §2
[6] = system: Rattus norvegicus; test: In vivo accumulation of 5-HT in striatum of rat brain at a dose of 0.1 umol/kg.; assay type: functional; procedure, shortened: as §2
[7] = system: Rattus norvegicus; test: In vivo accumulation of DOPA in brain stem of rat brain at a dose of 0.32 umol/kg.; assay type: functional; procedure, shortened: as §2
[8] = system: Rattus norvegicus; test: In vivo accumulation of 5-HT in limbic of rat brain at a dose of 0.1 umol/kg.; assay type: functional, Limbic system; procedure, shortened: as §2
[9] = system: Rattus norvegicus; test: In vivo accumulation of 5-HTP in striatum of rat brain at a dose of 1 umol/kg.; assay type: functional; procedure, shortened: as §2
[10] = system: Rattus norvegicus; test: In vivo accumulation of 5-HTP in brain stem of rat brain at a dose of 0.1 umol/kg.; assay type: functional; procedure, shortened: as §2
[11] = system: Rattus norvegicus; test: In vivo accumulation of DA in striatum of rat brain at a dose of 0.32 umol/kg.; assay type: functional; procedure, shortened: as §2
[12] = system: Rattus norvegicus; test: In vivo accumulation of DOPA in striatum of rat brain at a dose of 1 umol/kg.; assay type: functional; procedure, shortened: as §1
[13] = system: Rattus norvegicus; test: In vivo accumulation of 5-HTP in hemisphere of rat brain at a dose of 1 umol/kg.; assay type: functional; procedure, shortened: as §2
[14] = system: Rattus norvegicus; test: In vivo accumulation of 5-HTP in limbic of rat brain at a dose of 0.32 umol/kg.; assay type: functional; procedure, shortened: as §2
[15] = system: Rattus norvegicus; test: In vivo accumulation of 5-HTP in brain stem of rat brain at a dose of 0.32 umol/kg.; assay type: functional; procedure, shortened: as §2
[16] = system: Rattus norvegicus; test: In vivo accumulation of 5-HTP in striatum of rat brain at a dose of 0.1 umol/kg.; assay type: functional; procedure, shortened: as §2
[17] = system: Rattus norvegicus; test: In vivo accumulation of 5-HTP in limbic of rat brain at a dose of 0.1 umol/kg.; assay type: functional; procedure, shortened: as §2
[18] = system: Rattus norvegicus; test: In vivo accumulation of DOPA in striatum of rat brain at a dose of 0.1 umol/kg.; assay type: functional; procedure, shortened: as §1
[19] = system: Rattus norvegicus; test: In vivo accumulation of DOPA in striatum of rat brain at a dose of 0.32 umol/kg.; assay type: functional; procedure, shortened: as §1
[20] = system: Rattus norvegicus; test: In vivo accumulation of 5-HTP in striatum of rat brain at a dose of 0.32 umol/kg.; assay type: functional; procedure, shortened: as §2
[21] = system: Rattus norvegicus; test: In vivo accumulation of 5-HTP in hemisphere of rat brain at a dose of 0.32 umol/kg.; assay type: functional; procedure, shortened: as §2
[22] = system: Rattus norvegicus; test: In vivo accumulation of 5-HTP in brain stem of rat brain at a dose of 1 umol/kg.; assay type: functional; procedure, shortened: as §2
[23] = system: Rattus norvegicus; test: In vivo accumulation of 5-HTP in limbic of rat brain at a dose of 1 umol/kg.; assay type: functional; procedure, shortened: as §2
[24] = system: Rattus norvegicus; test: In vivo accumulation of 5-HT in limbic of rat brain at a dose of 1 umol/kg.; assay type: functional; procedure, shortened: as §2
[25] = system: Rattus norvegicus; test: In vivo accumulation of DOPA in brain stem of rat brain at a dose of 0.1 umol/kg.; assay type: functional; procedure, shortened: as §2
[26] = system: Rattus norvegicus; test: In vivo accumulation of DA in striatum of rat brain at a dose of 1 umol/kg.; assay type: functional; procedure, shortened: as §2
[27] = system: Rattus norvegicus; test: In vivo accumulation of DA in striatum of rat brain at a dose of 0.1 umol/kg.; assay type: functional; procedure, shortened: as §2
[28] = system: Rattus norvegicus; test: In vivo accumulation of 5-HT in striatum of rat brain at a dose of 1 umol/kg.; assay type: functional; procedure, shortened: as §2
[29] = system: Rattus norvegicus; test: In vivo accumulation of DOPA in hemisphere of rat brain at a dose of 0.32 umol/kg.; assay type: functional; procedure, shortened: as §1
[30] = system: Rattus norvegicus; test: In vivo accumulation of DOPA in limbic of rat brain at a dose of 1 umol/kg.; assay type: functional; procedure, shortened: as §1
[31] = system: Rattus norvegicus; test: In vivo accumulation of DOPA in brain stem of rat brain at a dose of 1 umol/kg.; assay type: functional; procedure, shortened: as §2
[32] = system: Rattus norvegicus; test: In vivo accumulation of 5-HT in limbic of rat brain at a dose of 0.32 umol/kg.; assay type: functional; procedure, shortened: as §2
[33] = system: Rattus norvegicus; test: In vivo accumulation of 5-HTP in limbic of rat brain at a dose of 3.2 umol/kg.; assay type: functional; procedure, shortened: as §2
[34] = system: Rattus norvegicus; test: In vivo accumulation of 5-HT in striatum of rat brain at a dose of 3.2 umol/kg.; assay type: functional; procedure, shortened: as §2
[35] = system: Rattus norvegicus; test: In vivo accumulation of 5-HTP in brain stem of rat brain at a dose of 3.2 umol/kg.; assay type: functional; procedure, shortened: as §2
[36] = system: Rattus norvegicus; test: In vivo accumulation of DOPA in striatum of rat brain at a dose of 3.2 umol/kg.; assay type: functional; procedure, shortened: as §1
[37] = system: Rattus norvegicus; test: In vivo accumulation of 5-HTP in hemisphere of rat brain at a dose of 3.2 umol/kg.; assay type: functional; procedure, shortened: as §2
[38] = system: Rattus norvegicus; test: In vivo accumulation of DOPA in brain stem of rat brain at a dose of 3.2 umol/kg.; assay type: functional; procedure, shortened: as §2
[39] = system: Rattus norvegicus; test: In vivo accumulation of 5-HTP in striatum of rat brain at a dose of 3.2 umol/kg.; assay type: functional; procedure, shortened: as §2
[40] = system: Rattus norvegicus; test: In vivo accumulation of DA in striatum of rat brain at a dose of 3.2 umol/kg.; assay type: functional; procedure, shortened: as §2
[41] = system: Rattus norvegicus; test: In vivo accumulation of DOPA in limbic of rat brain at a dose of 3.2 umol/kg.; assay type: functional; procedure, shortened: as §1
[42] = system: Rattus norvegicus; test: In vivo accumulation of DOPA in hemisphere of rat brain at a dose of 3.2 umol/kg.; assay type: functional; procedure, shortened: as §1
[43] = system: Rattus norvegicus; test: In vivo accumulation of 5-HT in limbic of rat brain at a dose of 3.2 umol/kg.; assay type: functional; procedure, shortened: as §2

Row | SMILES | Control [3] | Control [5] [%] | Control [7] [%] | Control [9] [%] | Control [11] [%] | Control [12] [%] | Control [13] [%] | Control [14] [%] | Control [15] [%] | Control [19] [%] | Control [20] [%] | Control [21] [%] | Control [22] [%] | Control [23] [%] | Control [24] [%] | Control [26] [%] | Control [28] [%] | Control [29] [%] | Control [30] | Control [31] [%] | further results
1 | CCCN1CCC[C@H]2c3c(O)cccc3CC[C@@H]21 | 115.9% and 107.8% | 81.6 | 110.1 | 44.7 | 108.2 | 117.6 | 43 | 69.7 | 70.7 | 113.6 | 51.5 | 60.8 | 61.1 | 52.3 | 170.1 | 115.8 | 134.9 | 114 | 107.3% and 111% | 133.3 | Control [1]: 95.9% and 124.5%; Control [2]: 97%; Control [4]: 74.7%; Control [6]: 98.1%; Control [8]: 126.7%; Control [10]: 90.8%; Control [16]: 55.3%; Control [17]: 85.1%; Control [18]: 109.3%; Control [25]: 93.2%; Control [27]: 123.1%; Control [32]: 138.1%
2 | CCCN1CCC[C@@H]2c3c(O)cccc3CC[C@H]21 | 91.1% and 114.1% | 107.1 | 87 | 56.3 | 110.6 | 116.2 | 51.9 | 85.1 | 76.1 | 109.4 | 69.9 | 70.9 | 65.3 | 58.5 | 119.3 | 129.5 | 113.2 | 111 | 85.5% and 95.2% | 102.9 | Control [33]: 50.3%; Control [34]: 128.8%; Control [35]: 59.9%; Control [36]: 99.6%; Control [37]: 50.6%; Control [38]: 125.1%; Control [39]: 34%; Control [40]: 120.2%; Control [41]: 111.4% and 118.2%; Control [42]: 119%; Control [43]: 144.1%; Control [32]: 108.1%
